For data set [1], the target named is T1, 5-hydroxytryptamine receptor 7 (Homo sapiens, UniProt P34969). The data set is described as follows: Displacement of [3H]-LSD from recombinant human 5-HT7 receptor expressed in CHO cell membranes at 10 uM measured after 60 mins by scintillation counting method. The gist of the method: (§1)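 The 5-HT1A assay displaced [3H]-8-OH-DPAT from HEK-293 cell membrane homogenates. The 5-HT7 assay displaced [3H]-LSD from CHO cell membrane homogenates. The SERT assay measured [3H]-5-HT uptake into rat brain synaptosomes.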
T1 sequence (P34969 whole entry): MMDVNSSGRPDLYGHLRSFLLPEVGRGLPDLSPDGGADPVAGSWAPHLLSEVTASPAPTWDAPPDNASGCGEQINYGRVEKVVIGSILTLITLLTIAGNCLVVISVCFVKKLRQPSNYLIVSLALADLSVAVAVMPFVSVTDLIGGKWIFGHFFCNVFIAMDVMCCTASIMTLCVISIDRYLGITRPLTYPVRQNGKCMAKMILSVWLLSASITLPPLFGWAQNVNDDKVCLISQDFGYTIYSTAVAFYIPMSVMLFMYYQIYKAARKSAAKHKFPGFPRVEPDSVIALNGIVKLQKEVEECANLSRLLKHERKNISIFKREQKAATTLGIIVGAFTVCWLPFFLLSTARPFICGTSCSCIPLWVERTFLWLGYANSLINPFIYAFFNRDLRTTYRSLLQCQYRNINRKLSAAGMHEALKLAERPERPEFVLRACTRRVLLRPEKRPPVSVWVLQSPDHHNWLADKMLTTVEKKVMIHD
For orientation: Loss of bound radioactivity is the signal in a displacement assay; it reports binding, not function.

The target of data set [2] is Sodium-dependent serotonin transporter (Rattus norvegicus) (UniProt P31652). The data set is described as follows: Inhibition of SERT in rat brain synaptosomes assessed as reduction in [3H]-5-HT uptake at 10 uM measured after 15 mins by scintillation counting method relative to control. Type of data set: subcellular. The gist of the method:
as §1

The target in data set [3] is T2, 5-hydroxytryptamine receptor 1A (Homo sapiens) (UniProt P08908).
T2 sequence (whole entry): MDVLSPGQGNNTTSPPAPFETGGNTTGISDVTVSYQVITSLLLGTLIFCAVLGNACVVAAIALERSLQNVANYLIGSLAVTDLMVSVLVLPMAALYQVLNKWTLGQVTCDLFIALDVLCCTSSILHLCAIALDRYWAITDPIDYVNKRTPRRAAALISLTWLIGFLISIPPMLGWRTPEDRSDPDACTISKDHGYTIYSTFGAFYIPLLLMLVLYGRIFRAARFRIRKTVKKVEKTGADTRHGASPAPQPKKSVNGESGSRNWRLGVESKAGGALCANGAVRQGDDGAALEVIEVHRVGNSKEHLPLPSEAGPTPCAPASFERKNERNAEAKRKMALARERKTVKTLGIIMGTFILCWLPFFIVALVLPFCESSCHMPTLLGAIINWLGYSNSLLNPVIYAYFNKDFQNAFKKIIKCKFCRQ
The data set can be described thus: Displacement of [3H]8-OH-DPAT from recombinant human 5-HT1A receptor expressed in HEK293 cell membranes at 10 uM measured after 60 mins by scintillation counting method. The gist of the method:
as §1

The subject of data set [4] is Mus musculus. The data set can be described thus: Antidepressant-like activity in mouse assessed as reduction in immobility time at 20 mg/kg, po administered once daily for 7 days measured last 4 mins of 6 mins test by forced swim test relative to control. The class given is functional. On the set-up: scale not given: the % may be the effect or the level left. The gist of the method: (§2)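 Mouse forced swim test. Oral dosing once daily for 7 days at 10, 20 or 40 mg/kg/day. […] Read-out is immobility time. Data given as mean ± SEM, n = 10 per group, tested against vehicle at P<0.05 and P<0.01.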

Data set [5] is described as follows: Clearance in rat liver microsomes at 1 uM measured after 90 mins in presence of NADPH regenerating system by LC-MS/MS analysis. The class given is ADME, microsome. The conditions noted are these: read-out: CLH. On the technique in general: Liver microsomes are vesicles of endoplasmic reticulum, rich in cytochrome P450 enzymes.
In data set [6] the test system is Mus musculus. The data set can be described thus: Antidepressant-like activity in mouse assessed as reduction in immobility time at 40 mg/kg, po administered once daily for 7 days measured last 4 mins of 6 mins test by forced swim test relative to control. The class given is functional. On the set-up: scale not given: the % may be the effect or the level left. In short, it runs like this:
as §2

Data set [7] can be described thus: Half-life in rat liver microsomes at 1 uM in presence of NADPH regenerating system by LC-MS/MS analysis. The class given is ADME, microsome.
In data set [8] the test system is Mus musculus. The data set is described as follows: Antidepressant-like activity in po dosed mouse assessed as reduction in immobility time administered once daily for 7 days measured last 4 mins of 6 mins test by forced swim test. Type of data set: functional, organism-based. In short, it runs like this: as §2
Data set [9] concerns the target T1, 5-hydroxytryptamine receptor 7. The data set can be described thus: Displacement of [3H]-LSD from recombinant human 5-HT7 receptor expressed in CHO cell membranes measured after 60 mins by scintillation counting method. In short, it runs like this: (§3)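 The 5-HT1A assay used [3H]-8-OH-DPAT displacement on HEK-293 membranes. The 5-HT7 assay used [3H]-LSD displacement on CHO membranes. The SERT assay measured [3H]-5-HT uptake into rat brain synaptosomes.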

In data set [10] the target is T3, 5-hydroxytryptamine receptor 1A (Homo sapiens, UniProt P08908).
T3 sequence (P08908 whole entry): T2 sequence (whole entry)
The data set can be described thus: Displacement of [3H]8-OH-DPAT from recombinant human 5-HT1A receptor expressed in HEK293 cell membranes measured after 60 mins by scintillation counting method.

In data set [11] the test system is Mus musculus. The data set can be described thus: Antidepressant-like activity in mouse assessed as reduction in immobility time at 10 mg/kg, po administered once daily for 7 days measured last 4 mins of 6 mins test by forced swim test relative to control. The class given is functional. On the set-up: scale not given: the % may be the effect or the level left. The gist of the method:
as §2

Data set [12] addresses T4, Sodium-dependent serotonin transporter (Rattus norvegicus, UniProt P31652). The data set is described as follows: Inhibition of SERT in rat brain synaptosomes assessed as reduction in [3H]-5-HT uptake measured after 15 mins by scintillation counting method. The class given is subcellular. The gist of the method:
as §3

Data set [13] addresses Sodium-dependent serotonin transporter (Homo sapiens, UniProt P31645). The data set can be described thus: Binding affinity to SERT (unknown origin).
For data set [14], the target named is T3, 5-hydroxytryptamine receptor 1A. The data set is described as follows: Binding affinity to 5-HT1A receptor (unknown origin).
In data set [15] the target is T4, Sodium-dependent serotonin transporter. The data set can be described thus: Displacement of [3H]-paroxetine from rat cerebral cortex SERT.
Data set [16] deals with T5, 5-hydroxytryptamine receptor 1A (Rattus norvegicus, UniProt P19327).
T5 sequence (P19327 whole entry): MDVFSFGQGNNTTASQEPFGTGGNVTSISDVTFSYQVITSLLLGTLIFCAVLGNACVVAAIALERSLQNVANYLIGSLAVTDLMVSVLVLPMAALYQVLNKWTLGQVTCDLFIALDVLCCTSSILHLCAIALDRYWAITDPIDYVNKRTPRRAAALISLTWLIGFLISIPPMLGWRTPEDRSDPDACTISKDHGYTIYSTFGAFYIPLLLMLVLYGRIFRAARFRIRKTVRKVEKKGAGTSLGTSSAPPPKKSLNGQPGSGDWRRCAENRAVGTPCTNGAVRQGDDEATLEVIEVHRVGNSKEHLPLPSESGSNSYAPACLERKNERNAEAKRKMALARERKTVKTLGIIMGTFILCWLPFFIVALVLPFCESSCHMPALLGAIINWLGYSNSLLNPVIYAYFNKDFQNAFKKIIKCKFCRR
The data set is described as follows: Displacement of [3H]8-OH-DPAT from rat cerebral cortex 5-HT1A receptor.

Molecules are shown by their SMILES.

T4 sequence (P31652 whole entry): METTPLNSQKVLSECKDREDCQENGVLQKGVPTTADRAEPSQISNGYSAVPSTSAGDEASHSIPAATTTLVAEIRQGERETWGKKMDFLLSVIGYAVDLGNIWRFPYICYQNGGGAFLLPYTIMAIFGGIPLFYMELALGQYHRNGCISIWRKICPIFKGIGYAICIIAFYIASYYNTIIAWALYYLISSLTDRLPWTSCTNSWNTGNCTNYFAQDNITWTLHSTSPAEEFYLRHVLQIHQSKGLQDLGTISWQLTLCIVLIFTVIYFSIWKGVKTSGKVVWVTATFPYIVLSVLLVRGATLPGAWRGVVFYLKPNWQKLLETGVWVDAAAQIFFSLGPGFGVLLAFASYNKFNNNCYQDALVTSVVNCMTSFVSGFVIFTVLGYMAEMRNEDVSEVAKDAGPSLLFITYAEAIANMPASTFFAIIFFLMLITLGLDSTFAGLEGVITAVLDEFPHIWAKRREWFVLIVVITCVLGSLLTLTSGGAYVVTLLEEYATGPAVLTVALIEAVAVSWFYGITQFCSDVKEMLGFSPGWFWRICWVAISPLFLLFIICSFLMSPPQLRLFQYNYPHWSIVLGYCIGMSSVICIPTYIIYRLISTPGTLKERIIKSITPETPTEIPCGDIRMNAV
Sequence of Sodium-dependent serotonin transporter (Rattus norvegicus) (P31652 whole entry): as above
Sequence of Sodium-dependent serotonin transporter (Homo sapiens, UniProt P31645) (P31645 whole entry): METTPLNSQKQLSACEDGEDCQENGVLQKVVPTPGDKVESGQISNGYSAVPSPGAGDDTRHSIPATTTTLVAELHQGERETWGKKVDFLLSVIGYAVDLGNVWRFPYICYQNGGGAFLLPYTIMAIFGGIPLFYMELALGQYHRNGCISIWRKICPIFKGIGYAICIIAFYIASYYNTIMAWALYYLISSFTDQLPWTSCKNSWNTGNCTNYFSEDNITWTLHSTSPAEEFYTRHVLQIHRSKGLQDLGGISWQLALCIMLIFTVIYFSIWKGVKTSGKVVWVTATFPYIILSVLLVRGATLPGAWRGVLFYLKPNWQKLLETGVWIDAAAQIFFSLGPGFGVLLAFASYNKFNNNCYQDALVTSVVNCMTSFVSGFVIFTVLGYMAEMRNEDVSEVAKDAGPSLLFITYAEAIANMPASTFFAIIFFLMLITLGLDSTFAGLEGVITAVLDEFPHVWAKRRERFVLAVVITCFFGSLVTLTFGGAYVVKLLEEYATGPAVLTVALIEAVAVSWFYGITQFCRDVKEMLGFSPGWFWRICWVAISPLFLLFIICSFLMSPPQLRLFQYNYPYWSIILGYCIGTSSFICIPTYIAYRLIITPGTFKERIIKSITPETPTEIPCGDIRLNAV

Broadly, the inhibition is the drop in the measured response relative to a control, in per cent. For the compound `Oc1ccccc1N1CCN(CCC(O)c2ccc(Cl)c(Cl)c2)CC1` (stereo not drawn), the values for the inhibition in data set [1], in [2] and in data set [3] were 102%, 84.9% and 99.4%, respectively.

For the compound `Cc1ccc(-c2ccccc2N2CCN(CCc3ccc(Cl)c(Cl)c3)CC2)cc1`, the inhibition worked out at 98.1% in [1], 65.8% in [2] and 99.5% in [3].

With `OC(CCN1CCN(c2cccc(-c3ccccc3)c2)CC1)c1ccc(Cl)c(Cl)c1` (stereo not drawn), the inhibition in [1] worked out at 69.8%; in data set [2] it was 105%; in data set [3], 91.5%.

As usually defined, the half-life is the time in which the quantity being followed falls by half. One may read the Ki as the dissociation constant of the complex between target and ligand, obtained from inhibition or displacement. By IC50 is commonly meant the concentration that inhibits the measured activity by half. For the compound `Clc1ccc(CCN2CCN(c3nsc4ccccc34)CC2)cc1Cl`, the Activity in the data set with Mus musculus [4] is 21%; with Mus musculus [6] it was 45%; with Mus musculus [8], “Dose-dependent effect”; with Mus musculus [11] it was 17%. Also, the microsomal CLint at 1 µM in data set [5] was determined as 262 µL/min/mg. In addition, the inhibition in [1] was found to be 96%; in data set [2] it was 102%; in data set [3], 98.7%. Besides, the half-life at 1 µM in [7] worked out at 5.3 min. Moreover, the figures for the inhibition constant (Ki) in data set [9] and in data set [10] were 12 nM and 0.84 nM, respectively. For the same compound, the IC50 in data set [12] is 100 nM.

Consider `COc1ccccc1N1CCN(CCCN2CCOc3ccccc32)CC1`, for which the 50% inhibitory concentration (IC50) in data set [13] was found to be 195 nM. For the same compound, the Ki in data set [14] turned out to be 1.48 nM.

For the compound `Fc1ccc(-c2ccccc2N2CCN(CCc3ccc(Cl)c(Cl)c3)CC2)cc1`, the inhibition in data set [1] is 96.7%; in [2], 92.1%; in data set [3], 98.8%. For the same compound, the IC50 in data set [12] came out at 950 nM.

Turning to `COc1ccc(-c2ccccc2N2CCN(CCc3ccc(Cl)c(Cl)c3)CC2)cc1`, the inhibition in data set [1] turned out to be 97.5%; in [2] it was 66.1%; in data set [3], 98.7%.

As for `Clc1ccc(CCN2CCN(c3ccccc3-c3ccccc3)CC2)cc1Cl`, the inhibition in data set [1] is 101%; in data set [2], 104%; in [3] it was 97.8%. Also, the Ki in data set [9] is 0.75 nM; in [10] it was 6.3 nM. In addition, the half-inhibitory concentration (IC50) in [12] amounted to 840 nM.

For `Cc1cccc(-c2ccccc2N2CCN(CCc3ccc(Cl)c(Cl)c3)CC2)c1`, the figures for the inhibition in data set [1], in data set [2] and in [3] were 94.7%, 72.3% and 98.4%, respectively.

For the compound `Cc1ccc(-c2ccccc2N2CCN(CCc3ccc(Cl)c(Cl)c3)CC2)cc1C`, the inhibition in [1] was 93.2%; in data set [2], 17.6%; in data set [3], 96.8%.

As for `Cc1ccccc1-c1ccccc1N1CCN(CCc2ccc(Cl)c(Cl)c2)CC1`, the inhibition in [1] turned out to be 97.3%; in data set [2] it was 61.6%; in [3] it was 93.9%.

On to `COc1ccc2[nH]c([S+]([O-])Cc3ncc(C)c(OC)c3C)nc2c1` (stereo not drawn) [OMEPRAZOLE], for which the microsomal CLint at 1 µM in data set [5] was 163 µL/min/mg. Also, the half-life at 1 µM in data set [7] is 8.5 min.

As to `OC(CN1CCN(c2ccccc2)CC1)c1ccc(Cl)c(Cl)c1` (stereo not drawn), the Activity is 26% with Mus musculus [4], 30% with Mus musculus [6], “Dose-dependent effect” with Mus musculus [8] and 16% in the data set on Mus musculus [11]. The microsomal CLint at 1 µM in data set [5] turned out to be 226 µL/min/mg. Also, the figures for the inhibition in [1], in [2] and in data set [3] were 99.8%, 112% and 98.5%, respectively. Moreover, the half-life at 1 µM in data set [7] is 6.1 min. The Ki in data set [9] worked out at 3.2 nM; in data set [10], 2.4 nM. Besides, the IC50 in data set [12] came out at 340 nM.

For the compound `Cc1ccc(Sc2ccccc2N2CCNCC2)c(C)c1` [VORTIOXETINE], the Activity in the data set on Mus musculus [4] is 34 - 35%. Further, in [5], the microsomal CLint at 1 µM turned out to be 153 µL/min/mg. Also, the half-life at 1 µM in [7] turned out to be 9 min. Further, the inhibition constant (Ki) in [9] was determined as 26 nM. For the same compound, the IC50 in [12] was determined as 2.9 nM.

Take `COc1ccccc1N1CCN(CCC(O)c2ccc(Cl)c(Cl)c2)CC1` (stereo not drawn): the inhibition amounted to 101% in data set [1], 88.8% in [2] and 99.3% in data set [3].

For `CSc1ccccc1N1CCN(CCC(O)c2ccc(Cl)c(Cl)c2)CC1` (stereo not drawn), the inhibition in data set [1] was found to be 101%; in data set [2], 89%; in [3] it was 99.9%.

In the case of `Cc1ccc(-c2ccccc2N2CCN(CCc3ccc(Cl)c(Cl)c3)CC2)c(C)c1`, the inhibition in data set [1] was 93.5%; in data set [2], 31.5%; in [3], 83.2%.

With `COc1ccccc1N1CCN(CCC(O)c2csc3ccc(F)cc23)CC1` (stereo not drawn), the values for the Ki in data set [15] and in [16] were 12 nM and 2.3 nM, respectively.

In the case of `OC(CCN1CCN(c2ccccc2-c2ccccc2)CC1)c1ccc(Cl)c(Cl)c1` (stereo not drawn), the inhibition in data set [1] came out at 102%; in data set [2], 98.9%; in [3] it was 98.9%. Further, the IC50 in [12] came to 590 nM.

In the case of `Fc1cccc(-c2ccccc2N2CCN(CCc3ccc(Cl)c(Cl)c3)CC2)c1`, the values for the inhibition in data set [1], in data set [2] and in [3] were 96.4%, 97.2% and 99.7%, respectively. The IC50 in [12] came out at 880 nM.

Values taken from ChEMBL document CHEMBL4177692, “Synthesis and antidepressant activity of a series of arylalkanol and aralkyl piperazine derivatives targeting SSRI/5-HT1A/5-HT7” (Bioorg Med Chem Lett, 2017).
